Laboratory results taken from ChEMBL document CHEMBL1153564 (Antimicrob Agents Chemother, 2008).
Converted amounts (≈) assume the structure as drawn. The source made the active and inactive calls. No cut-off for these calls is given here. Starred links: 1 amine or outer side, 2 acyl side, 3 side chain; linkers in the order of their positions; H or OH if unused. Positions of bridges follow the written chain, without caps; N, C: chain ends. Non-standard residues stand in square brackets, D forms with d. Residues, ends and D or L forms follow the SMILES beside them. *: point of attachment. pTerphenylCO(4''-OnC5H11) = CCCCCOc1ccc(-c2ccc(-c3ccc(C(=O)*)cc3)cc2)cc1; Orn(4R-OH,5R-OH) = O=C([C@H](C[C@@H](O)[C@@H](O)N[*:3])N[*:1])[*:2]; hTyr(3S-OH,4S-OH) = N[C@H](C(=O)O)[C@H](O)[C@@H](O)c1ccc(O)cc1; Pro(3S-OH,4S-Me) = C[C@H]1CN[C@H](C(=O)O)[C@H]1O; Hyp = O=C(O)[C@@H]1C[C@@H](O)CN1

Legend:
[1] = tested on: Candida albicans; assay: Antifungal activity against Candida albicans 98-17 assessed as partial growth inhibition after 24 hrs by CLSI end point method; format: functional; conditions: 98-17, 24 h
Procedure, shortened: (§1)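 CLSI M27-A2 broth dilution. Two end points read against the drug-free control well: partial inhibition (CLSI end point) and complete inhibition. Run in duplicate on four separate occasions; value is the mean. Drug stock in DMSO, diluted in 0.9% NaCl.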

[2] = tested on: Serum; assay: Fraction unbound in Candida albicans K-1 infected neutropenic ICR/Swiss mouse serum at 5 mg/kg, ip administered 2 hrs postinfection as single dose; format: ADME, organism-based; design: dose 5 mg/kg, route intraperitoneal; conditions: in vivo
[3] = tested on: Nakaseomyces glabratus; assay: Antifungal activity against Candida glabrata 5376 infected in neutropenic ICR/Swiss mouse candidiasis model assessed as suppression of fungal regrowth at 20 mg/kg, ip administered 2 hrs postinfection as single dose by time-kill assay; format: functional, organism-based; design: dose 20 mg/kg
Procedure, shortened: (§2)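 Neutropenic mice were infected i.v. and 2 h later given a single i.p. dose (1.25, 5 or 20 mg/kg). Groups of three treated and three control mice were killed at intervals over 96 h, and kidney CFU were counted on SDA (limit 100 CFU/ml). The post-antifungal effect is t − c: the time for a 1 log10 CFU/kidney increase once serum levels fall below the MIC in treated mice, minus the same time in controls.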

[4] = tested on: Nakaseomyces glabratus; assay: Antifungal activity against Candida glabrata 5376 infected in neutropenic ICR/Swiss mouse candidiasis model assessed as […] burden per kidney administered intraperitoneally once every 96 hrs measured per 96 hrs; format: functional; conditions: Nakaseomyces glabratus, 5376, Kidney, ip
Procedure, shortened: (§3)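 Neutropenic ICR/Swiss mice infected i.v. with the strain; therapy began 2 h later. Total doses of 1.25–320 mg/kg/96 h were given i.p. as 1, 2, 4 or 6 doses (q96h, q48h, q24h, q16h), three mice per regimen. Kidney CFU were counted after 4 days. Effect is the change from untreated controls at the end of therapy.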

[5] = tested on: Nakaseomyces glabratus; assay: Antifungal activity against Candida glabrata 5376 assessed as complete growth inhibition after 24 hrs by CLSI end point method; format: functional; conditions: Nakaseomyces glabratus, 5376, 24 h
Procedure, shortened: (§4)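 Two end points were read against the drug-free control well: partial growth inhibition (the CLSI end point) and complete inhibition. Run in duplicate on four separate occasions; the value is the mean. Drug stock was made in DMSO and diluted in 0.9% NaCl.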

[6] = tested on: Nakaseomyces glabratus; assay: Antifungal activity against Candida glabrata 5376 infected in neutropenic ICR/Swiss mouse candidiasis model assessed as suppression of fungal regrowth at 5 mg/kg, ip administered 2 hrs postinfection as single dose by time-kill assay; format: functional, organism-based; design: dose 5 mg/kg; procedure, shortened: as §2
[7] = tested on: Candida albicans; assay: Antifungal activity against Candida albicans K-1 infected in neutropenic ICR/Swiss mouse candidiasis model assessed as dose required to maintain […] of 3.90 +/- 0.15 log10CFU per kidney administered intraperitoneally every 16 hrs up to 4 days measured per 96 hrs; format: functional
Procedure, shortened: (§5)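 Neutropenic mice were infected iv with C. albicans K-1 2 h before therapy. Total doses of 1.25, 5, 20, 80 and 320 mg/kg/96 h were split into 1, 2, 4 or 6 ip doses (q96h, q48h, q24h, q16h), three mice per regimen. Effect is the log10 CFU/kidney relative to untreated controls at 96 h. Static and 1-log doses were taken from a Hill model fit.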

[8] = tested on: Nakaseomyces glabratus; assay: Antifungal activity against Candida glabrata 5376 infected in neutropenic ICR/Swiss mouse candidiasis model assessed as prolongation of fungal growth suppression at 5 mg/kg, ip administered 2 hrs postinfection as single dose by time-kill assay; format: functional; conditions: route intraperitoneal; procedure, shortened: as §2
[9] = tested on: Candida albicans; assay: Antifungal activity against Candida albicans K-1 infected in neutropenic ICR/Swiss mouse candidiasis model assessed as reduction of […] in kidney at 5 mg/kg, ip administered 2 hrs postinfection as single dose measured after 96 hrs post dosing by time-kill assay; format: functional, organism-based; design: dose 5 mg/kg
Procedure, shortened: (§6)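 Single ip dose (20, 5 or 1.25 mg/kg) given 2 h after iv infection of neutropenic mice with K-1. Three treated and three control mice were sampled at intervals over 96 h for kidney CFU. PAFE is the time for treated burden to rise 1 log10 after serum levels fall below MIC, minus the same time in controls. Free drug was taken as 1%.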

[10] = tested on: Candida albicans; assay: Antifungal activity against Candida albicans 580 assessed as complete growth inhibition after 24 hrs by CLSI end point method; format: functional; conditions: Candida albicans, 580, 24 h; procedure, shortened: as §1
[11] = tested on: Candida albicans; assay: Antifungal activity against Candida albicans K-1 infected in neutropenic ICR/Swiss mouse candidiasis model assessed as dose required for 1-log10 reduction in […] per kidney administered intraperitoneally every 16 hrs up to 4 days measured per 96 hrs; format: functional; procedure, shortened: as §5
[12] = tested on: Nakaseomyces glabratus; assay: Antifungal activity against Candida glabrata 5376 infected in neutropenic ICR/Swiss mouse candidiasis model assessed as […] burden per kidney administered intraperitoneally every 16 hrs up to 4 days measured per 96 hrs; format: functional; conditions: Nakaseomyces glabratus, 5376, Kidney, ip; procedure, shortened: as §3
[13] = tested on: Candida albicans; assay: Antifungal activity against Candida albicans K-1 infected in neutropenic ICR/Swiss mouse candidiasis model assessed as prolongation of fungal growth suppression at 1.25 mg/kg, ip administered 2 hrs postinfection as single dose by time-kill assay; format: functional; conditions: route intraperitoneal
Procedure, shortened: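 Single ip dose of 1.25, 5 or 20 mg/kg given 2 h after iv infection of neutropenic mice. Groups of 3 treated and 3 control mice sampled at 1–24 h intervals over 96 h. Kidney homogenates plated on SDA, 24 h at 35°C. PAFE = time for treated burden to rise 1 log10 CFU/kidney after serum level fell below MIC, minus the same time in controls.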

[14] = tested on: Candida tropicalis; assay: Antifungal activity against Candida tropicalis 98-234 assessed as partial growth inhibition after 24 hrs by CLSI end point method; format: functional; conditions: 98-234, 24 h
[15] = tested on: Nakaseomyces glabratus; assay: Antifungal activity against Candida glabrata 5376 infected in neutropenic ICR/Swiss mouse candidiasis model assessed as dose required to maintain […] burden of 1.83 +/- 0.54 log10CFU per kidney administered intraperitoneally every 24 hrs up to 4 days measured per 24 hrs; format: functional
[16] = tested on: Nakaseomyces glabratus; assay: Antifungal activity against Candida glabrata 5376 infected in neutropenic ICR/Swiss mouse candidiasis model assessed as dose required to maintain […] of 3.71 +/- 0.21 log10CFU per kidney administered intraperitoneally every 16 hrs up to 4 days measured per 96 hrs
[17] = AUC (0 to infinity) in serum of neutropenic ICR/Swiss mouse candidiasis model at 20 mg/kg, ip by reverse-phase high-pressure liquid chromatography; format: ADME, organism-based; design: time infinity, dose 20 mg/kg, route intraperitoneal
Procedure, shortened: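 Single ip dose in 0.2 ml to infected neutropenic mice. Serum from groups of three isoflurane-anaesthetised mice at 1, 4, 8, 12, 24 and 48 h, stored −80°C. Drug measured by reverse-phase HPLC with fluorescence detection against loratadine internal standard (calibration 10–50,000 ng/ml). Noncompartmental analysis; AUC by trapezoidal rule.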

[18] = tested on: Candida albicans; assay: Antifungal activity against Candida albicans K-1 infected in neutropenic ICR/Swiss mouse candidiasis model assessed as reduction of […] in kidney at 20 mg/kg, ip administered 2 hrs postinfection as single dose measured within 1 to 4 hrs post dosing by time-kill assay; format: functional, organism-based; design: dose 20 mg/kg; procedure, shortened: as §6
[19] = tested on: Nakaseomyces glabratus; assay: Antifungal activity against Candida glabrata 32930 assessed as complete growth inhibition after 24 hrs by CLSI end point method; format: functional; conditions: Nakaseomyces glabratus, 32930, 24 h; procedure, shortened: as §1
[20] = tested on: Nakaseomyces glabratus; assay: Antifungal activity against Candida glabrata 570 assessed as partial growth inhibition after 24 hrs by CLSI end point method; format: functional; conditions: Nakaseomyces glabratus, 570, 24 h; procedure, shortened: as §4
[21] = tested on: Nakaseomyces glabratus; assay: Antifungal activity against Candida glabrata 570 assessed as complete growth inhibition after 24 hrs by CLSI end point method; format: functional; conditions: Nakaseomyces glabratus, 570, 24 h; procedure, shortened: as §4
[22] = Cmax in human at 100 mg/day; format: ADME, organism-based; design: dose 100 mg/day; conditions: in vivo

**Q.** Which results are given for `CCCCCOc1ccc(-c2ccc(-c3ccc(C(=O)N[C@H]4C[C@@H](O)[C@@H](O)NC(=O)[C@@H]5[C@@H](O)[C@@H](C)CN5C(=O)[C@H]([C@@H](C)O)NC(=O)[C@H]([C@H](O)[C@@H](O)c5ccc(O)cc5)NC(=O)[C@@H]5C[C@@H](O)CN5C(=O)[C@H]([C@@H](C)O)NC4=O)cc3)cc2)cc1` [ANIDULAFUNGIN] ({pTerphenylCO(4''-OnC5H11)}-[Orn(4R-OH,5R-OH)]T[Hyp][hTyr(3S-OH,4S-OH)]T[Pro(3S-OH,4S-Me)]; lactam 1-C)?
**A.** MIC [1]: 0.03 µg/mL (≈ 0.0263 µM); Fu [2]: 1%; Activity [3]: Active; ED50 [4]: 8.12 mg/kg; MIC [5]: 0.06 µg/mL (≈ 0.0526 µM); Activity [6]: Active; Activity [7]: 16.5 mg/kg; Activity [8]: 19 h; Activity [9]: Active; MIC [10]: 0.03 µg/mL (≈ 0.0263 µM); Activity [11]: 38.3 mg/kg; ED50 [12]: 26.3 mg/kg; Activity [13]: 56 h; MIC [14]: 0.015 µg/mL (≈ 0.0132 µM); Activity [15]: 6.8 mg/kg; Activity [16]: 30 mg/kg; AUC(0-inf) [17]: 382 µg·h/mL; Activity [18]: Active; MIC [19]: 0.12 µg/mL (≈ 0.105 µM); MIC [20]: 0.03 µg/mL (≈ 0.0263 µM); MIC [21]: 0.12 µg/mL (≈ 0.105 µM); Cmax [22]: 11000 ng/mL
